In assay [1] the test system is Escherichia coli. Description: Inhibition of Escherichia coli recombinant C terminal His-tagged MurG expressed in Escherichia coli C43 assessed as inhibition of […] labelled lipid intermediate 2 formation at 1 mM over 15 mins by scintillation counting.
Assay [2] concerns the target T1, Galactofuranosyltransferase GlfT2 (Mycobacterium tuberculosis) (UniProt O53585).
T1 sequence (whole entry): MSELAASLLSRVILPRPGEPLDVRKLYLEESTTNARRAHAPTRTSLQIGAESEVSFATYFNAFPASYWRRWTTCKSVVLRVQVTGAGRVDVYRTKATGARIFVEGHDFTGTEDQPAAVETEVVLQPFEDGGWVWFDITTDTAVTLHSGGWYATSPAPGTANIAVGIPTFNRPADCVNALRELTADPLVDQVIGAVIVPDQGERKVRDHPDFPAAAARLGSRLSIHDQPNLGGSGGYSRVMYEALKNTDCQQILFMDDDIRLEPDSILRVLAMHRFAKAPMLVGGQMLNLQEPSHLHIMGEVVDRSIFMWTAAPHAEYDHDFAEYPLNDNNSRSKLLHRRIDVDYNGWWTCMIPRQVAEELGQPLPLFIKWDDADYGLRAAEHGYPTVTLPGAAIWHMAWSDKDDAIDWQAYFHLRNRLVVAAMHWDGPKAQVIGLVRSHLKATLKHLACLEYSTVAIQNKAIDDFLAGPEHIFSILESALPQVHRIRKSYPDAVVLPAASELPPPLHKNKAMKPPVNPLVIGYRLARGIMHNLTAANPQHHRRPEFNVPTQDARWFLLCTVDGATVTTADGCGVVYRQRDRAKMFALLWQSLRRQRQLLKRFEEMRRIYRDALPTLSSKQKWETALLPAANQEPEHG
Description: Inhibition of Mycobacterium tuberculosis GlfT2 assessed as incorporation of [14C]Gal at 1 mM by scintillation counting.

A short description of assay [3]: Inhibition of Escherichia coli recombinant C terminal His-tagged MurG expressed in Escherichia coli C43 assessed as inhibition of [3H]UDPGlc labelled lipid intermediate 2 formation over 15 mins by scintillation counting.
The test system of assay [4] is Escherichia coli. Description: Antibacterial activity against Escherichia coli BL21 at 100 ug/ml after 24 hrs. The format is functional, organism-based. The method, boiled down: (§1)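 LB broth culture grown overnight at 37 °C from a single colony, diluted to 2% in fresh LB and mixed 1:1 with sterile aqueous compound (200 μg/ml or 1 mg/ml solution) or water. Incubated at 37 °C, growth followed by OD595 at 3, 6 and 24 h.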

A further assay has as its system Bacillus subtilis. Description: Antibacterial activity against Bacillus subtilis W23 at 100 ug/ml after 24 hrs. It is filed as functional, organism-based. The method, boiled down:
as §1

A further assay deals with Pseudomonas putida. Description: Antibacterial activity against Pseudomonas putida ATCC 33015 at 100 ug/ml after 24 hrs. The format is functional, organism-based. The method, boiled down: as §1

Structures are written as SMILES. Activity calls are given as the source filed them. The rule behind the calls is not given here.

From ChEMBL document CHEMBL1156961, “Inhibition of Escherichia coli glycosyltransferase MurG and Mycobacterium tuberculosis Gal transferase by uridine-linked transition state mimics” (Bioorg Med Chem, 2010) come the findings set out here.

`COC(=O)[C@@H]1[C@@H]2C(=O)N(CC(=O)NC[C@H]3O[C@@H](n4ccc(=O)[nH]c4=O)[C@H](O)[C@@H]3O)C(=O)[C@@H]2N[C@@H]1c1cccc(OC)c1OC`: in the assay with Escherichia coli [1], the inhibition came out at 0%.

For the molecule `COC(=O)[C@@H]1[C@H]2C(=O)N(CC(=O)NC[C@H]3O[C@@H](n4ccc(=O)[nH]c4=O)[C@H](O)[C@@H]3O)C(=O)[C@@H]2N[C@@H]1c1ccccc1OC`, the results for the inhibition (in assay [2]; in the assay on Escherichia coli [1]) were 0% and 22%, respectively.

Take `COc1ccccc1[C@H]1N[C@@](C)(C(=O)N2CCC[C@H]2C(=O)NC[C@H]2O[C@@H](n3ccc(=O)[nH]c3=O)[C@H](O)[C@@H]2O)[C@H]2C(=O)NC(=O)[C@@H]12`: in assay [3], the half-inhibitory concentration (IC50) is over 5 mM.

As for `COC(=O)[C@@H]1[C@@H]2C(=O)N(CC(=O)NC[C@H]3O[C@@H](n4ccc(=O)[nH]c4=O)[C@H](O)[C@@H]3O)C(=O)[C@@H]2N[C@@H]1c1ccccc1OC`, the inhibition (in assay [2]; with Escherichia coli [1]) was 0% each time.

Turning to `COC(=O)[C@@H]1[C@@H]2C(=O)N(CC(=O)NC[C@H]3O[C@@H](n4ccc(=O)[nH]c4=O)[C@H](O)[C@@H]3O)C(=O)[C@@H]2N[C@@H]1c1ccccc1`, the inhibition was determined as 80% in assay [2] and 0% with Escherichia coli [1].

As to `COC(=O)[C@H]1[C@@H](c2ccccc2OC)N[C@@](C)(C(=O)N2CCC[C@H]2C(=O)NC[C@H]2O[C@@H](n3ccc(=O)[nH]c3=O)[C@H](O)[C@@H]2O)[C@@H]1C(=O)OC` (mixture of isomers), the inhibition in assay [2] was determined as 0%.

In the case of `COc1ccccc1[C@H]1N[C@@](C)(COC(=O)CC(=O)OC[C@H]2O[C@@H](n3ccc(=O)[nH]c3=O)[C@H](O)[C@@H]2O)[C@H]2C(=O)N(c3ccccc3)C(=O)[C@@H]12`, the inhibition in assay [2] is 0%.

For `COC(=O)[C@H]1[C@@H](c2ccccc2OC)N[C@@](C)(C(=O)NCC(=O)NC[C@H]2O[C@@H](n3ccc(=O)[nH]c3=O)[C@H](O)[C@@H]2O)[C@@H]1C(=O)OC` (mixture of isomers), the IC50 in assay [3] was over 5 mM. Also, in assay [2], the inhibition was 0%.

`COC(=O)[C@@H]1[C@@H]2C(=O)N(CC(=O)NC[C@H]3O[C@@H](n4ccc(=O)[nH]c4=O)[C@H](O)[C@@H]3O)C(=O)[C@@H]2N[C@@H]1c1ccc(OC)c(OC)c1`: the concentration for half-maximal inhibition (IC50) in assay [3] was found to be 4 mM. The inhibition in assay [2] came to 0%.

For `COc1ccccc1[C@H]1N[C@@](C)(C(=O)NCC(=O)NC[C@H]2O[C@@H](n3ccc(=O)[nH]c3=O)[C@H](O)[C@@H]2O)[C@H]2C(=O)N(c3ccccc3)C(=O)[C@@H]12` (mixture of isomers), the result in the assay with Escherichia coli [4], with Bacillus subtilis and with Pseudomonas putida was inactive. The inhibition in assay [2] worked out at 0%.

As for `C[C@@]1(C(=O)NCC(=O)NC[C@H]2O[C@@H](n3ccc(=O)[nH]c3=O)[C@H](O)[C@@H]2O)N[C@H]([C@H](O)CO)[C@@H]2C(=O)N(c3ccccc3)C(=O)[C@@H]21`, the inhibition in assay [2] is 0%.

In the case of `COC(=O)[C@H]1[C@@H](c2ccccc2OC)N[C@@](C)(C(=O)N2CCC[C@H]2C(=O)NC[C@H]2O[C@@H](n3ccc(=O)[nH]c3=O)[C@H](O)[C@@H]2O)[C@H]1C(=O)OC`, the inhibition in assay [2] is 0%.

Turning to `COc1ccccc1[C@H]1N[C@@](C)(COC(=O)CCC(=O)OC[C@H]2O[C@@H](n3ccc(=O)[nH]c3=O)[C@H](O)[C@@H]2O)[C@H]2C(=O)N(c3ccccc3)C(=O)[C@@H]12` (mixture of isomers), the inhibition in assay [2] was 0%.

In the case of `COc1cccc([C@H]2N[C@@](C)(C(=O)NCC(=O)NC[C@H]3O[C@@H](n4ccc(=O)[nH]c4=O)[C@H](O)[C@@H]3O)[C@H]3C(=O)N(c4ccccc4)C(=O)[C@@H]23)c1OC`, the inhibition in assay [2] turned out to be 0%.
